In ChEMBL document CHEMBL1144782, “Isoindolo[2,1-a]quinoxaline derivatives, novel potent antitumor agents with dual inhibition of tubulin polymerization and topoisomerase I” (2008):

System: CCRF-CEM
Assay: Growth inhibition of human CEM cells after 72 hrs by MTT assay
Format: functional
Conditions: not given
Procedure, shortened: (§1)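 Growth inhibition by MTT after 72 h incubation. Resistant sublines: LoVoDoxo and MCF-7 MDR were kept in 0.1 µg/mL doxorubicin; CEMVbl-100 was selected against vinblastine. GI50 given as mean ± SEM of three independent experiments. Resistance index is resistant-line GI50 over parental GI50.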

SMILES	GI50 [µM]
Cc1cc2[nH]c(=O)c3c4ccccc4cn3c2cc1C	15.5

System: NCI-H23
Assay: Antitumor activity against human NCI-H23 cells
Format: functional
Conditions: not given
Procedure, shortened: (§2)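 Run by the NCI in its in vitro disease-oriented screen of about 60 human tumour cell lines. For each line it reports pGI50 (50% net growth inhibition), pTGI (total growth inhibition) and pLC50 (50% net cell death), each as –log molar concentration. Where an effect was not reached within the tested range, the highest tested concentration was used.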

SMILES	GI50 [µM]	LC50 (50% net cell kill) [µM]
Cc1cc2[nH]c(=O)c3c4ccccc4cn3c2cc1C	14.8	69.2

Same assay, conditions: read-out: pTGI (converted)

SMILES	TGI [µM]
Cc1cc2[nH]c(=O)c3c4ccccc4cn3c2cc1C	32.4

System: NCI-H460
Assay: Antitumor activity against human NCI-H460 cells
Format: functional
Conditions: not given
Procedure, shortened: as §2

SMILES	GI50 [µM]
Cc1cc2[nH]c(=O)c3c4ccccc4cn3c2cc1C	4.47

Same assay, conditions: read-out: Log LC50 (the source's name) (converted)

SMILES	CC50 [µM]
Cc1cc2[nH]c(=O)c3c4ccccc4cn3c2cc1C	63.1

Same assay, conditions: read-out: pTGI (converted)

SMILES	TGI [µM]
Cc1cc2[nH]c(=O)c3c4ccccc4cn3c2cc1C	20.4

System: NCI-H226
Assay: Antitumor activity against human NCI-H226 cells
Format: functional
Conditions: not given
Procedure, shortened: as §2

SMILES	GI50 [µM]	LC50 (50% net cell kill) [µM]
Cc1cc2[nH]c(=O)c3c4ccccc4cn3c2cc1C	15.1	89.1

Same assay, conditions: read-out: pTGI (converted)

SMILES	TGI [µM]
Cc1cc2[nH]c(=O)c3c4ccccc4cn3c2cc1C	36.3

System: HT-29
Assay: Antitumor activity against human HT29 cells
Format: functional
Conditions: not given
Procedure, shortened: as §2

SMILES	GI50 [µM]	LC50 [µM]
Cc1cc2[nH]c(=O)c3c4ccccc4cn3c2cc1C	6.03	> 100

Same assay, conditions: read-out: pTGI (converted)

SMILES	TGI [µM]
Cc1cc2[nH]c(=O)c3c4ccccc4cn3c2cc1C	> 100

System: CCRF-CEM
Assay: Antitumor activity against human CCRF-CEM cells
Format: functional
Conditions: not given
Procedure, shortened: as §2

SMILES	GI50 [µM]	LC50 [µM]
Cc1cc2[nH]c(=O)c3c4ccccc4cn3c2cc1C	10	97.7

Same assay, conditions: read-out: pTGI (converted)

SMILES	TGI [µM]
Cc1cc2[nH]c(=O)c3c4ccccc4cn3c2cc1C	30.9

System: CCRF-CEM
Assay: Growth inhibition of human vinblastine-resistant CEM cells after 72 hrs by MTT assay
Format: functional
Conditions: not given
Procedure, shortened: as §1

SMILES	GI50 [µM]
Cc1cc2[nH]c(=O)c3c4ccccc4cn3c2cc1C	15.1

System: UACC-62
Assay: Antitumor activity against human UACC62 cells
Format: functional
Conditions: not given
Procedure, shortened: (§3)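 NCI 60-cell-line screen. Parameters were GI50 (50% net growth inhibition), TGI and LC50, each reported as –log molar concentration. Where an effect was not reached within the tested range, the highest tested concentration was used in the calculation.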

SMILES	GI50 [µM]	LC50 [µM]
Cc1cc2[nH]c(=O)c3c4ccccc4cn3c2cc1C	16.6	60.3

Same assay, conditions: read-out: pTGI (converted)

SMILES	TGI [µM]
Cc1cc2[nH]c(=O)c3c4ccccc4cn3c2cc1C	31.6

System: U-251
Assay: Antitumor activity against human U251 cells
Format: functional
Conditions: not given
Procedure, shortened: as §3

SMILES	GI50 [µM]
Cc1cc2[nH]c(=O)c3c4ccccc4cn3c2cc1C	4.07

Same assay, conditions: read-out: Log LC50 (the source's name) (converted)

SMILES	CC50 [µM]
Cc1cc2[nH]c(=O)c3c4ccccc4cn3c2cc1C	47.9

Same assay, conditions: read-out: pTGI (converted)

SMILES	TGI [µM]
Cc1cc2[nH]c(=O)c3c4ccccc4cn3c2cc1C	14.1

System: ACHN
Assay: Antitumor activity against human ACHN cells
Format: functional
Conditions: not given
Procedure, shortened: as §2

SMILES	GI50 [µM]	LC50 (50% net cell kill) [µM]
Cc1cc2[nH]c(=O)c3c4ccccc4cn3c2cc1C	10.2	53.7

Same assay, conditions: read-out: pTGI (converted)

SMILES	TGI [µM]
Cc1cc2[nH]c(=O)c3c4ccccc4cn3c2cc1C	23.4

System: SF-268
Assay: Cell viability against human SF268 cells at 10 uM
Format: functional
Conditions: not given

SMILES	Activity [%]
Cc1cc2[nH]c(=O)c3c4ccccc4cn3c2cc1C	0

System: Hs-578T
Assay: Antitumor activity against human HS578T cells
Format: functional
Conditions: not given
Procedure, shortened: as §2

SMILES	GI50 [µM]
Cc1cc2[nH]c(=O)c3c4ccccc4cn3c2cc1C	25.1

Same assay, conditions: read-out: Log LC50 (the source's name) (converted)

SMILES	CC50 [µM]
Cc1cc2[nH]c(=O)c3c4ccccc4cn3c2cc1C	> 100

Same assay, conditions: read-out: pTGI (converted)

SMILES	TGI [µM]
Cc1cc2[nH]c(=O)c3c4ccccc4cn3c2cc1C	60.3

System: T47D
Assay: Antitumor activity against human T47D cells
Format: functional
Conditions: not given
Procedure, shortened: as §3

SMILES	GI50 [µM]	LC50 [µM]
Cc1cc2[nH]c(=O)c3c4ccccc4cn3c2cc1C	15.5	> 100

Same assay, conditions: read-out: pTGI (converted)

SMILES	TGI [µM]
Cc1cc2[nH]c(=O)c3c4ccccc4cn3c2cc1C	50.1

System: OVCAR-5
Assay: Antitumor activity against human OVCAR5 cells
Format: functional
Conditions: not given
Procedure, shortened: as §2

SMILES	GI50 [µM]	LC50 (50% net cell death) [µM]
Cc1cc2[nH]c(=O)c3c4ccccc4cn3c2cc1C	13.8	55

Same assay, conditions: read-out: pTGI (converted)

SMILES	TGI [µM]
Cc1cc2[nH]c(=O)c3c4ccccc4cn3c2cc1C	27.5

System: BT-549
Assay: Antitumor activity against human BT549 cells
Format: functional
Conditions: not given
Procedure, shortened: as §2

SMILES	GI50 [µM]	LC50 (50% net cell kill) [µM]
Cc1cc2[nH]c(=O)c3c4ccccc4cn3c2cc1C	19.5	85.1

Same assay, conditions: read-out: pTGI (converted)

SMILES	TGI [µM]
Cc1cc2[nH]c(=O)c3c4ccccc4cn3c2cc1C	40.7

System: SF-295
Assay: Antitumor activity against human SF295 cells
Format: functional
Conditions: not given
Procedure, shortened: as §2

SMILES	GI50 [µM]
Cc1cc2[nH]c(=O)c3c4ccccc4cn3c2cc1C	12.3

Same assay, conditions: read-out: Log LC50 (the source's name) (converted)

SMILES	CC50 [µM]
Cc1cc2[nH]c(=O)c3c4ccccc4cn3c2cc1C	66.1

Same assay, conditions: read-out: pTGI (converted)

SMILES	TGI [µM]
Cc1cc2[nH]c(=O)c3c4ccccc4cn3c2cc1C	28.2

System: MOLT-4
Assay: Antitumor activity against human MOLT4 cells
Format: functional
Conditions: not given
Procedure, shortened: as §2

SMILES	GI50 [µM]	LC50 [µM]
Cc1cc2[nH]c(=O)c3c4ccccc4cn3c2cc1C	5.62	70.8

Same assay, conditions: read-out: pTGI (converted)

SMILES	TGI [µM]
Cc1cc2[nH]c(=O)c3c4ccccc4cn3c2cc1C	19.5

System: TK-10
Assay: Antitumor activity against human TK10 cells
Format: functional
Conditions: not given
Procedure, shortened: as §3

SMILES	GI50 [µM]
Cc1cc2[nH]c(=O)c3c4ccccc4cn3c2cc1C	20

Same assay, conditions: read-out: Log LC50 (the source's name) (converted)

SMILES	CC50 [µM]
Cc1cc2[nH]c(=O)c3c4ccccc4cn3c2cc1C	58.9

Same assay, conditions: read-out: pTGI (converted)

SMILES	TGI [µM]
Cc1cc2[nH]c(=O)c3c4ccccc4cn3c2cc1C	33.9

System: UACC-257
Assay: Antitumor activity against human UACC257 cells
Format: functional
Conditions: not given
Procedure, shortened: as §3

SMILES	GI50 [µM]	LC50 [µM]
Cc1cc2[nH]c(=O)c3c4ccccc4cn3c2cc1C	20.4	63.1

Same assay, conditions: read-out: pTGI (converted)

SMILES	TGI [µM]
Cc1cc2[nH]c(=O)c3c4ccccc4cn3c2cc1C	35.5

System: KM12
Assay: Antitumor activity against human KM12 cells
Format: functional
Conditions: not given
Procedure, shortened: as §2

SMILES	GI50 [µM]	LC50 (50% net cell death) [µM]
Cc1cc2[nH]c(=O)c3c4ccccc4cn3c2cc1C	7.08	52.5

Same assay, conditions: read-out: pTGI (converted)

SMILES	TGI [µM]
Cc1cc2[nH]c(=O)c3c4ccccc4cn3c2cc1C	21.4

System: HOP-62
Assay: Antitumor activity against human HOP62 cells
Format: functional
Conditions: not given
Procedure, shortened: as §2

SMILES	GI50 [µM]	LC50 (50% net cell death) [µM]
Cc1cc2[nH]c(=O)c3c4ccccc4cn3c2cc1C	2.69	28.8

Same assay, conditions: read-out: pTGI (converted)

SMILES	TGI [µM]
Cc1cc2[nH]c(=O)c3c4ccccc4cn3c2cc1C	8.13

System: OVCAR-8
Assay: Antitumor activity against human OVCAR8 cells
Format: functional
Conditions: not given
Procedure, shortened: as §2

SMILES	GI50 [µM]	LC50 (50% net cell death) [µM]
Cc1cc2[nH]c(=O)c3c4ccccc4cn3c2cc1C	7.08	81.3

Same assay, conditions: read-out: pTGI (converted)

SMILES	TGI [µM]
Cc1cc2[nH]c(=O)c3c4ccccc4cn3c2cc1C	25.7

System: SW-620
Assay: Antitumor activity against human SW620 cells
Format: functional
Conditions: not given
Procedure, shortened: as §3

SMILES	GI50 [µM]
Cc1cc2[nH]c(=O)c3c4ccccc4cn3c2cc1C	3.8

Same assay, conditions: read-out: Log LC50 (the source's name) (converted)

SMILES	CC50 [µM]
Cc1cc2[nH]c(=O)c3c4ccccc4cn3c2cc1C	> 100

Same assay, conditions: read-out: pTGI (converted)

SMILES	TGI [µM]
Cc1cc2[nH]c(=O)c3c4ccccc4cn3c2cc1C	33.1

System: MCF7
Assay: Growth inhibition of human multidrug-resistant MCF7 cells after 72 hrs by MTT assay
Format: functional
Conditions: MCF7, 72 h
Procedure, shortened: as §1

SMILES	GI50 [µM]
Cc1cc2[nH]c(=O)c3c4ccccc4cn3c2cc1C	9.2

System: SR
Assay: Antitumor activity against human SR cells
Format: functional
Conditions: not given
Procedure, shortened: as §3

SMILES	GI50 [µM]	LC50 [µM]
Cc1cc2[nH]c(=O)c3c4ccccc4cn3c2cc1C	2.57	49

Same assay, conditions: read-out: pTGI (converted)

SMILES	TGI [µM]
Cc1cc2[nH]c(=O)c3c4ccccc4cn3c2cc1C	5.75
